Data: ChEMBL document CHEMBL3045425, “Isolation and identification of precocenes and piperitone from essential oils as specific inhibitors of trichothecene production by Fusarium graminearum” (J Agric Food Chem, 2009)
The source made the active and inactive calls. The calls are words filed in the database; no cut-off is given here.

Legend:
Fusarium graminearum [1] = test: microbe, parasite or virus in culture; type: functional
Fusarium graminearum [2] = test: microbe, parasite or virus in culture; type: functional; remark: listed apart in the source
Fusarium graminearum [3] = type: functional, organism-based
Fusarium graminearum [4] = test: microbe, parasite or virus in culture; type: functional, organism-based; details: 168 h
Fusarium culmorum = test: Inhibition of 3-acetyldeoxynivalenol production by Fusarium culmorum in liquid culture; type: functional, organism-based
Fusarium graminearum [5] = type: functional, organism-based; remark: listed apart in the source
Fusarium graminearum [6] = test: Effect on deoxynivalenol synthetic pathway intermediates accumulation in Fusarium graminearum at 30 uM by TLC analysis; type: functional, organism-based
In short: (§1)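 Pooled broth (5 × 10 mL) was split into filtrate and mycelia. Filtrate was extracted with ethyl acetate and mycelia with methanol. n-Hexane and ethyl acetate fractions were examined spectroscopically for intermediate signals such as trichodiene.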

Fusarium graminearum [7] = test: Downregulation of Tri10 gene expression in Fusarium graminearum at 26.5 degC measured after 48 to 96 hr by quantitative-RT-PCR analysis; type: functional, organism-based
In short: (§2)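 SYEP liquid medium (5 mL/tube) inoculated with 1 × 10^5 spores and shaken at 300 rpm, 26.5 °C, with or without compound at 3 or 30 µM, for 48, 96 or 144 h. Total RNA was taken from the mycelia. SYBR Green real-time RT-PCR was run on cDNA from 0.005 µg RNA: 95 °C 10 min, then 40 cycles of 95 °C 15 s / 60 °C 1 min. β-tubulin mRNA was the reference; n = 3.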

Fusarium graminearum [8] = test: Downregulation of Tri6 gene expression in Fusarium graminearum at 26.5 degC measured after 48 to 96 hr by quantitative-RT-PCR analysis; type: functional, organism-based
In short: as §2

Fusarium graminearum [9] = test: Downregulation of Tri5 gene expression in Fusarium graminearum at 3 to 30 uM at 26.5 degC measured after 48 to 144 hr by quantitative-RT-PCR analysis; type: functional, organism-based
In short: as §2

Fusarium graminearum [10] = test: Downregulation of Tri4 gene expression in Fusarium graminearum at 3 to 30 uM at 26.5 degC measured after 48 to 144 hr by quantitative-RT-PCR analysis; type: functional, organism-based
In short: as §2

Fusarium graminearum [11] = test: Growth inhibition of Fusarium graminearum assessed as mycelial weight at 26.5 degC after 7 days; type: organism-based; details: in vivo, 168 h
In short: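 Methanolic sample added to 5 mL SYEP (sucrose 5%, yeast extract 0.1%, polypeptone 0.1%), final methanol 0.3%. Inoculated with 1 × 10^5 spores/tube and shaken at 300 rpm, 26.5 °C, for 7 days. Mycelia were collected on cheesecloth, washed with water, dried at 100 °C for 3 h and weighed.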

Fusarium graminearum [12] = test: Effect on deoxynivalenol synthetic pathway intermediates accumulation in Fusarium graminearum at 1000 uM by TLC analysis; type: functional, organism-based
In short: as §1

Fusarium graminearum [13] = test: Downregulation of Tri10 gene expression in Fusarium graminearum at 300 to 1000 uM measured after 72 hr by quantitative-RT-PCR analysis; type: functional, organism-based
In short: (§3)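 Spores (1 × 10^5/tube) grown in 5 mL SYEP medium with shaking at 300 rpm, 26.5 °C, for 72 h, with or without compound at 300 or 1000 µM. Mycelial total RNA was used for SYBR Green qRT-PCR on cDNA from 0.005 µg RNA: 95 °C 10 min, then 40 cycles of 95 °C 15 s / 60 °C 1 min. Normalised to β-tubulin mRNA; n = 3.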

Fusarium graminearum [14] = test: Downregulation of Tri6 gene expression in Fusarium graminearum at 300 to 1000 uM measured after 72 hr by quantitative-RT-PCR analysis; type: functional, organism-based
In short: as §3

Fusarium graminearum [15] = test: Downregulation of Tri5 gene expression in Fusarium graminearum at 300 to 1000 uM measured after 72 hr by quantitative-RT-PCR analysis; type: functional, organism-based
In short: as §3

Fusarium graminearum [16] = test: Downregulation of Tri4 gene expression in Fusarium graminearum at 300 to 1000 uM measured after 72 hr by quantitative-RT-PCR analysis; type: functional, organism-based
In short: as §3

SMILES	inhibition at 152 ppm (Fusarium graminearum [1]) [%]	inhibition at 5.7 ppm (Fusarium graminearum [2]) [%]	IC50 (Fusarium graminearum [3]) [ppm]	IC50 (Fusarium graminearum [4]) [µM]	IC50 (Fusarium culmorum) [µM]	IC50 (Fusarium graminearum [5]) [ppm]	Activity (Fusarium graminearum [6])	inhibition (Fusarium graminearum [7])	inhibition (Fusarium graminearum [8])	inhibition (Fusarium graminearum [9])	inhibition (Fusarium graminearum [10])	Activity (Fusarium graminearum [11])	Activity (Fusarium graminearum [12])	inhibition (Fusarium graminearum [13])	inhibition (Fusarium graminearum [14])	inhibition (Fusarium graminearum [15])	inhibition (Fusarium graminearum [16])
COc1ccc2c(c1)OC(C)(C)C=C2 [PROCOCENE I]	25	20	1.3	16.6													
CC(=O)c1cccc2oc(=O)[nH]c12 [4-ACETYL-2-BENZOXAZOLINONE]					4												
COc1cc2c(cc1OC)OC(C)(C)C=C2 [PROCOCENE II]			0.36	1.2		2	inactive	Dose-dependent effect	Dose-dependent effect	Active	Active	Non-toxic					
CC1=CC(=O)[C@@H](C(C)C)CC1 [(-)-PIPERITONE]	25	20	61.2	306								Non-toxic	inactive	Active	Active	Active	Active
